Data: ChEMBL document CHEMBL1781959, “Synthesis and in vitro antitumor activity of substituted quinazoline and quinoxaline derivatives: search for anticancer agent” (Eur J Med Chem, 2011)

Assays:
Format in all cases: functional
[1] = tested on: SF-295; experiment: Anticancer activity against human SF295 cells assessed as cell growth promotion at 10^-5 M after 48 hrs by SRB assay relative to control
[2] = tested on: SK-MEL-28; experiment: Anticancer activity against human SK-MEL-28 cells assessed as cell growth promotion at 10^-5 M after 48 hrs by SRB assay relative to control
[3] = tested on: K562; experiment: Anticancer activity against human K562 cells assessed as cell growth promotion at 10^-5 M after 48 hrs by SRB assay relative to control
[4] = tested on: UACC-257; experiment: Anticancer activity against human UACC257 cells assessed as cell growth promotion at 10^-5 M after 48 hrs by SRB assay relative to control
[5] = tested on: MDA-MB-468; experiment: Anticancer activity against human MDA-MB-468 cells assessed as cell growth promotion at 10^-5 M after 48 hrs by SRB assay relative to control
[6] = tested on: HOP-62; experiment: Anticancer activity against human HOP62 cells assessed as cell growth promotion at 10^-5 M after 48 hrs by SRB assay relative to control
[7] = tested on: 786-0; experiment: Anticancer activity against human 786-0 cells assessed as cell growth promotion at 10^-5 M after 48 hrs by SRB assay relative to control
[8] = tested on: PC-3; experiment: Anticancer activity against human PC3 cells assessed as cell growth promotion at 10^-5 M after 48 hrs by SRB assay relative to control
[9] = tested on: NCI-H226; experiment: Anticancer activity against human NCI-H226 cells assessed as cell growth promotion at 10^-5 M after 48 hrs by SRB assay relative to control
[10] = tested on: CAKI-1; experiment: Anticancer activity against human Caki1 cells assessed as cell growth promotion at 10^-5 M after 48 hrs by SRB assay relative to control
[11] = tested on: NCI-H23; experiment: Anticancer activity against human NCI-H23 cells assessed as cell growth promotion at 10^-5 M after 48 hrs by SRB assay relative to control
[12] = tested on: SW-620; experiment: Anticancer activity against human SW620 cells assessed as cell growth promotion at 10^-5 M after 48 hrs by SRB assay relative to control
[13] = tested on: CCRF-CEM; experiment: Anticancer activity against human CCRF-CEM cells assessed as cell growth promotion at 10^-5 M after 48 hrs by SRB assay relative to control
[14] = tested on: NCI-H322M; experiment: Anticancer activity against human NCI-H322M cells assessed as cell growth promotion at 10^-5 M after 48 hrs by SRB assay relative to control
[15] = tested on: MCF7; experiment: Anticancer activity against human MCF7 cells assessed as cell growth promotion at 10^-5 M after 48 hrs by SRB assay relative to control
[16] = tested on: LOX IMVI; experiment: Anticancer activity against human LOXIMVI cells assessed as cell growth promotion at 10^-5 M after 48 hrs by SRB assay relative to control
[17] = tested on: NCI-H460; experiment: Anticancer activity against human NCI-H460 cells assessed as cell growth promotion at 10^-5 M after 48 hrs by SRB assay relative to control
[18] = tested on: NCI/ADR-RES; experiment: Anticancer activity against human NCI/ADR-RES cells assessed as cell growth promotion at 10^-5 M after 48 hrs by SRB assay relative to control
[19] = tested on: SR; experiment: Anticancer activity against human SR cells assessed as cell growth promotion at 10^-5 M after 48 hrs by SRB assay relative to control
[20] = tested on: COLO 205; experiment: Anticancer activity against human COLO205 cells assessed as cell growth promotion at 10^-5 M after 48 hrs by SRB assay relative to control
[21] = tested on: U-251; experiment: Anticancer activity against human U251 cells assessed as cell growth promotion at 10^-5 M after 48 hrs by SRB assay relative to control
[22] = tested on: OVCAR-3; experiment: Anticancer activity against human OVCAR3 cells assessed as cell growth promotion at 10^-5 M after 48 hrs by SRB assay relative to control
[23] = Anticancer activity against human Hs 578T cells assessed as cell growth promotion at 10^-5 M after 48 hrs by SRB assay relative to control
[24] = tested on: HT-29; experiment: Anticancer activity against human HT-29 cells assessed as cell growth promotion at 10^-5 M after 48 hrs by SRB assay relative to control
[25] = Anticancer activity against human […] cells assessed as cell growth promotion at 10^-5 M after 48 hrs by SRB assay relative to control
[26] = tested on: HCC 2998; experiment: Anticancer activity against human HCC2998 cells assessed as cell growth promotion at 10^-5 M after 48 hrs by SRB assay relative to control
[27] = tested on: SF-539; experiment: Anticancer activity against human SF539 cells assessed as cell growth promotion at 10^-5 M after 48 hrs by SRB assay relative to control
[28] = tested on: SF-268; experiment: Anticancer activity against human SF268 cells assessed as cell growth promotion at 10^-5 M after 48 hrs by SRB assay relative to control
[29] = tested on: A549; experiment: Anticancer activity against human A549 cells assessed as cell growth promotion at 10^-5 M after 48 hrs by SRB assay relative to control
[30] = tested on: HCT-15; experiment: Anticancer activity against human HCT15 cells assessed as cell growth promotion at 10^-5 M after 48 hrs by SRB assay relative to control
[31] = tested on: MDA-MB-231; experiment: Anticancer activity against human MDA-MB-231 cells assessed as cell growth promotion at 10^-5 M after 48 hrs by SRB assay relative to control
[32] = tested on: IGROV-1; experiment: Anticancer activity against human IGROV1 cells assessed as cell growth promotion at 10^-5 M after 48 hrs by SRB assay relative to control
[33] = tested on: HL-60(TB); experiment: Anticancer activity against human HL-60(TB) cells assessed as cell growth promotion at 10^-5 M after 48 hrs by SRB assay relative to control
Procedure, shortened: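 NCI-60 single-dose screen: compound at 10^-5 M, 48 h at 37 °C, 5% CO2; cells grown in RPMI 1640 with 5% FBS and 2 mM L-glutamine, pre-incubated 24 h before dosing. Adherent cells fixed with cold TCA; endpoint is sulforhodamine B protein staining. Percent growth of treated cells is reported relative to untreated control.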

[34] = tested on: UACC-62; experiment: Anticancer activity against human UACC62 cells assessed as cell growth promotion at 10^-5 M after 48 hrs by SRB assay relative to control
[35] = tested on: HCT-116; experiment: Anticancer activity against human HCT116 cells assessed as cell growth promotion at 10^-5 M after 48 hrs by SRB assay relative to control
[36] = tested on: OVCAR-5; experiment: Anticancer activity against human OVCAR5 cells assessed as cell growth promotion at 10^-5 M after 48 hrs by SRB assay relative to control
[37] = tested on: Malme-3M; experiment: Anticancer activity against human MALME-3M cells assessed as cell growth promotion at 10^-5 M after 48 hrs by SRB assay relative to control
[38] = tested on: SN12C; experiment: Anticancer activity against human SN12C cells assessed as cell growth promotion at 10^-5 M after 48 hrs by SRB assay relative to control

CN(C)c1ccc(/C=C/c2nc3ccccc3nc2SCc2nc3ccccc3[nH]2)cc1
Activity [1]: 104% | Activity [2]: 124% | Activity [3]: 105% | Activity [4]: 102% | Activity [5]: 109% | Activity [6]: 100% | Activity [7]: 90.32% | Activity [8]: 119% | Activity [9]: 105% | Activity [10]: 107% | Activity [11]: 102% | Activity [12]: 102% | Activity [13]: 81.79% | Activity [14]: 97.59% | Activity [15]: 77.51% | Activity [16]: 103% | Activity [17]: 104% | Activity [18]: 106% | Activity [19]: 79.22% | Activity [20]: 110% | Activity [21]: 102% | Activity [22]: 107% | Activity [23]: 119% | Activity [24]: 101% | Activity [25]: 100% | Activity [26]: 90.32% | Activity [27]: 85.81% | Activity [28]: 107% | Activity [29]: 97.05% | Activity [30]: 93.83% | Activity [31]: 89.23% | Activity [32]: 116% | Activity [33]: 87.19% | Activity [34]: 84.34% | Activity [35]: 87.81% | Activity [36]: 102% | Activity [37]: 102% | Activity [38]: 100%

COc1cc(/C=C/c2ccc(NC(=O)c3ccccc3NC(=O)c3ccccc3)cc2)ccc1O
Activity [1]: 162% | Activity [2]: 115% | Activity [3]: 96.88% | Activity [4]: 104% | Activity [5]: 95.39% | Activity [6]: 94.69% | Activity [7]: 95.86% | Activity [8]: 94.13% | Activity [9]: 95.46% | Activity [10]: 95.9% | Activity [11]: 105% | Activity [12]: 109% | Activity [13]: 79.93% | Activity [14]: 91.92% | Activity [15]: 96.33% | Activity [16]: 92% | Activity [17]: 107% | Activity [18]: 117% | Activity [19]: 106.41% | Activity [20]: 115% | Activity [21]: 103% | Activity [22]: 107% | Activity [23]: 100% | Activity [24]: 121% | Activity [25]: 79.36% | Activity [26]: 99.7% | Activity [27]: 110% | Activity [28]: 108% | Activity [29]: 99.78% | Activity [30]: 98.82% | Activity [31]: 96.74% | Activity [32]: 96.3% | Activity [33]: 97.49% | Activity [34]: 98.83% | Activity [35]: 92.7% | Activity [36]: 116% | Activity [37]: 101% | Activity [38]: 96.62%

O=C(Nc1ccccc1C(=O)Nc1ccc(/C=C/c2ccc(O)cc2)cc1)c1ccccc1
Activity [1]: 97.53% | Activity [2]: 103% | Activity [3]: 40.21% | Activity [4]: 94.49% | Activity [5]: 77.87% | Activity [6]: 95.55% | Activity [7]: 81.43% | Activity [8]: 61.81% | Activity [9]: 79.29% | Activity [10]: 70.25% | Activity [11]: 91.38% | Activity [12]: 101% | Activity [13]: 40.37% | Activity [14]: 71.88% | Activity [15]: 77.81% | Activity [16]: 69.03% | Activity [17]: 92.1% | Activity [18]: 71.73% | Activity [19]: 94.97% | Activity [20]: 101% | Activity [21]: 103% | Activity [22]: 89.47% | Activity [23]: 104% | Activity [24]: 97.64% | Activity [25]: 53.22% | Activity [26]: 94.19% | Activity [27]: 81.74% | Activity [28]: 69.03% | Activity [29]: 75.71% | Activity [30]: 57.75% | Activity [31]: 76.35% | Activity [32]: 85.6% | Activity [33]: 50.34% | Activity [34]: 40.16% | Activity [35]: 70.71% | Activity [36]: 96.06% | Activity [37]: 97.53% | Activity [38]: 80.93%
